How the values were obtained:
[1] = Inhibition of glucose-induced insulin release in rat pancreatic islets assessed as residual insulin secretion at 10 uM incubated for 90 mins incubated in presence of 16.7 mM glucose by radioimmunology assay; format: functional
In short: (§1)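 Islets isolated from adult fed Wistar rats by collagenase digestion, used fresh. Groups of 10 islets pre-incubated 30 min at 37 °C in bicarbonate salt medium with 2.8 mM glucose and 0.5% albumin, gassed O2/CO2 95:5. Then 90 min at 37 °C with 16.7 mM glucose plus compound. Insulin by RIA against rat insulin standard. Output is % of control secretion, mean ± SEM (n).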

[2] = Inhibition of glucose-induced insulin release in rat pancreatic islets assessed as residual insulin secretion at 1 uM incubated for 90 mins incubated in presence of 16.7 mM glucose by radioimmunology assay; format: functional; in short: as §1
Thoracic aorta [3] = assay: Myorelaxant activity in rat thoracic aortic rings assessed as relaxation of 30 mM KCl-induced contraction by force-displacement transducer based assay relative to KCl; format: functional, tissue-based
In short: (§2)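 Aortic rings from adult fed Wistar rats. Kept at 37 °C in oxygenated medium (95% O2/5% CO2) and equilibrated 60 min. Contraction raised with 30 or 80 mM KCl and recorded isometrically by force transducer. Drug added cumulatively, up to maximal relaxation or 200 µM. Response expressed as % of KCl contraction; EC50 from concentration–response curves, mean ± SEM (n).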

Thoracic aorta [4] = assay: Myorelaxant activity in rat thoracic aortic rings assessed as relaxation of 30 mM KCl-induced contraction in presence of 10 uM K-ATP channel blocker glibenclamide by force-displacement transducer based assay relative to KCl; format: functional, tissue-based
In short: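 Wistar rat aortic rings in oxygenated medium at 37 °C, equilibrated 60 min, with 10 µM glibenclamide present throughout. Precontracted with 30 mM KCl; isometric tension recorded by transducer. Cumulative drug addition to maximal relaxation or 200 µM. Tension expressed as % of KCl response; EC50 (50% inhibition of plateau) from concentration–response curves.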

Thoracic aorta [5] = assay: Myorelaxant activity in rat thoracic aortic rings assessed as relaxation of 80 mM KCl-induced contraction by force-displacement transducer based assay relative to KCl; format: functional, tissue-based; in short: as §2

Compound	EC50 (Thoracic aorta [3])	EC50 (Thoracic aorta [4])	EC50 (Thoracic aorta [5])	Activity [1]	Activity [2]
CC1(C)CN(NC(=O)Nc2ccc(C#N)cc2)c2cc(Cl)ccc2O1	3.7 µM			43.1%	79%
CC1(C)CN(NC(=S)Nc2cccc(Cl)c2)c2cc(Cl)ccc2O1	> 30 µM			71.8%	
CC1(C)CN(NC(=O)Nc2cccc(Cl)c2)c2cc(Cl)ccc2O1	9.9 µM			46%	92.5%
CC1(C)CN(NC(=S)Nc2cccc(C#N)c2)c2cc(Cl)ccc2O1	> 30 µM			27%	83.1%
CC1(C)CN(NC(=O)Nc2cccc(C#N)c2)c2cc(Cl)ccc2O1	1.9 to 3.1 µM	3.9 µM	5 µM	35.7%	79.5%

Continued, in another order:

EC50 (Thoracic aorta [3])	EC50 (Thoracic aorta [4])	EC50 (Thoracic aorta [5])	Compound	Activity [1]	Activity [2]
> 30 µM			CC1(C)CN(NC(=S)Nc2ccc(C#N)cc2)c2cc(Cl)ccc2O1	10.8%	73.3%
> 30 µM			CC1(C)CN(NC(=S)Nc2ccc(Cl)cc2)c2cc(Cl)ccc2O1	81.4%	
13.3 µM			CC1(C)CN(NC(=O)Nc2ccc(Cl)cc2)c2cc(Cl)ccc2O1	56.2%	89.5%
